Assay results: ChEMBL document CHEMBL1125199, “Comparison of azabicyclic esters and oxadiazoles as ligands for the muscarinic receptor” (J Med Chem, 1991)

Tests used:
[1] = target: T1, Muscarinic acetylcholine receptor (Rattus norvegicus) (UniProt P08482+P08483+P08485+P08911+P10980); assay: Relative binding of QNB and OXO-M to muscarininc receptors (ratio of IC50); format: protein assay
In short: (§1)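 Ratio of IC50 for [3H]QNB displacement to IC50 for [3H]OXO-M displacement in rat cerebral cortex membranes. [3H]QNB at 0.27 nM; [3H]OXO-M at 2 nM with 2 mM MgCl2. Both incubated at 37 °C for 30 min in 50 mM Tris pH 7.7.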

[2] = target: Muscarinic acetylcholine receptor; assay: The compound was tested in vitro for central muscarinic acetylcholine receptor affinity to displace [3H]quinuclidinyl benzilate from rat cerebral cortex; Value ranges from 2300-2600; format: tissue-based
[3] = target: Muscarinic acetylcholine receptor; assay: The compound was tested in vitro for central muscarinic acetylcholine receptor affinity to displace [3H]oxotremorine-M from rat cerebral cortex; Value ranges from 41-48; format: tissue-based
[4] = target: Muscarinic acetylcholine receptor; assay: The compound was tested for muscarinic acetylcholine receptor affinity to displace [3H]oxotremorine-M from rat cerebral cortex; Value ranges from 250-280; format: tissue-based
[5] = target: Muscarinic acetylcholine receptor; assay: The compound was tested in vitro for central muscarinic acetylcholine receptor affinity to displace [3H]quinuclidinyl benzilate from rat cerebral cortex; Value ranges from 1300-2300; format: tissue-based
[6] = target: Muscarinic acetylcholine receptor; assay: The compound was tested in vitro for central muscarinic acetylcholine receptor affinity to displace [3H]quinuclidinyl benzilate from rat cerebral cortex; Value ranges from 23000-38000; format: tissue-based
[7] = target: T1, Muscarinic acetylcholine receptor (Rattus norvegicus); assay: It is the ratio of IC50 (QNB) to that of IC50 (OXO-M); format: protein assay; in short: as §1
[8] = target: Muscarinic acetylcholine receptor; assay: The compound was tested in vitro for central muscarinic acetylcholine receptor affinity to displace [3H]oxotremorine-M from rat cerebral cortex; Value ranges from 78-200; format: tissue-based
[9] = target: Muscarinic acetylcholine receptor; assay: The compound was tested in vitro for central muscarinic acetylcholine receptor affinity to displace [3H]quinuclidinyl benzilate from rat cerebral cortex; Value ranges from 8000-17000; format: tissue-based
[10] = target: Muscarinic acetylcholine receptor; assay: The compound was tested in vitro for central muscarinic acetylcholine receptor affinity to displace [3H]oxotremorine-M from rat cerebral cortex; Value ranges from 650-1900; format: tissue-based
[11] = target: Muscarinic acetylcholine receptor; assay: The compound was tested in vitro for central muscarinic acetylcholine receptor affinity to displace [3H]oxotremorine-M from rat cerebral cortex; Value ranges from 75-80; format: tissue-based
[12] = target: Muscarinic acetylcholine receptor; assay: The compound was tested in vitro for central muscarinic acetylcholine receptor affinity to displace [3H]quinuclidinyl benzilate from rat cerebral cortex; Value ranges from 11000-14000; format: tissue-based
[13] = target: Muscarinic acetylcholine receptor; assay: The compound was tested in vitro for central muscarinic acetylcholine receptor affinity to displace [3H]quinuclidinyl benzilate from rat cerebral cortex; Value ranges from 2800-6300; format: tissue-based
[14] = target: Muscarinic acetylcholine receptor; assay: The compound was tested in vitro for central muscarinic acetylcholine receptor affinity to displace [3H]oxotremorine-M from rat cerebral cortex; Value ranges from 200-340; format: tissue-based
[15] = target: Muscarinic acetylcholine receptor; assay: The compound was tested in vitro for central muscarinic acetylcholine receptor affinity to displace [3H]oxotremorine-M from rat cerebral cortex; Value ranges from 93-190; format: tissue-based
[16] = target: Muscarinic acetylcholine receptor; assay: The compound was tested in vitro for central muscarinic acetylcholine receptor affinity to displace [3H]quinuclidinyl benzilate from rat cerebral cortex; Value ranges from 14000-38000; format: tissue-based
[17] = target: Muscarinic acetylcholine receptor; assay: The compound was tested in vitro for central muscarinic acetylcholine receptor affinity to displace [3H]quinuclidinyl benzilate from rat cerebral cortex; Value ranges from 48000-100000; format: tissue-based
[18] = target: Muscarinic acetylcholine receptor; assay: The compound was tested in vitro for central muscarinic acetylcholine receptor affinity to displace [3H]oxotremorine-M from rat cerebral cortex; Value ranges from 93-280; format: tissue-based
[19] = target: Muscarinic acetylcholine receptor; assay: The compound was tested in vitro for central muscarinic acetylcholine receptor affinity to displace [3H]quinuclidinyl benzilate from rat cerebral cortex; Value ranges from 15000-45000; format: tissue-based
[20] = target: Muscarinic acetylcholine receptor; assay: The compound was tested in vitro for central muscarinic acetylcholine receptor affinity to displace [3H]oxotremorine-M from rat cerebral cortex; Value ranges from 73-120; format: tissue-based
[21] = target: Muscarinic acetylcholine receptor; assay: The compound was tested in vitro for central muscarinic acetylcholine receptor affinity to displace [3H]quinuclidinyl benzilate from rat cerebral cortex; Value ranges from 1700-2000; format: tissue-based
[22] = target: Muscarinic acetylcholine receptor; assay: The compound was tested in vitro for central muscarinic acetylcholine receptor affinity to displace [3H]oxotremorine-M from rat cerebral cortex; Value ranges from 6-29; format: tissue-based
[23] = target: Muscarinic acetylcholine receptor; assay: The compound was tested in vitro for central muscarinic acetylcholine receptor affinity to displace [3H]oxotremorine-M from rat cerebral cortex; Value ranges from 36-85; format: tissue-based
[24] = target: Muscarinic acetylcholine receptor; assay: The compound was tested in vitro for central muscarinic acetylcholine receptor affinity to displace [3H]quinuclidinyl benzilate from rat cerebral cortex; Value ranges from 29000-33000; format: tissue-based
[25] = target: Muscarinic acetylcholine receptor; assay: The compound was tested in vitro for central muscarinic acetylcholine receptor affinity to displace [3H]oxotremorine-M from rat cerebral cortex; Value ranges from 25-31; format: tissue-based
[26] = target: Muscarinic acetylcholine receptor; assay: The compound was tested in vitro for central muscarinic acetylcholine receptor affinity to displace [3H]quinuclidinyl benzilate from rat cerebral cortex; Value ranges from 1800-3000; format: tissue-based
[27] = target: Muscarinic acetylcholine receptor; assay: The compound was tested in vitro for central muscarinic acetylcholine receptor affinity to displace [3H]oxotremorine-M from rat cerebral cortex; Value ranges from 100-150; format: tissue-based
[28] = target: Muscarinic acetylcholine receptor; assay: The compound was tested in vitro for central muscarinic acetylcholine receptor affinity to displace [3H]quinuclidinyl benzilate from rat cerebral cortex; Value ranges from 3900-5800; format: tissue-based
[29] = target: Muscarinic acetylcholine receptor; assay: The compound was tested in vitro for central muscarinic acetylcholine receptor affinity to displace [3H]quinuclidinyl benzilate from rat cerebral cortex; Value ranges from 44000-60000; format: tissue-based
[30] = test system: Mus musculus; assay: Dose administered perorally which causes a fall of 3 degrees C in mean rectal temperature in group of 5 mice; format: functional
In short: (§2)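 Male CDI mice, 25–32 g, housed singly; rectal temperature read by thermocouple probe at 2.5 cm depth, three baseline readings at 20–30 min intervals, then every 15 min after dosing. ED3 read graphically as the dose giving a 3 °C fall in mean rectal temperature, groups of five; 95% confidence intervals given.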

[31] = test system: Mus musculus; assay: Dose administered subcutaneously which causes a fall of 3 degrees C in mean rectal temperature in group of 5 mice; format: functional; in short: as §2
[32] = target: Muscarinic acetylcholine receptor; assay: The compound was tested in vitro for central muscarinic acetylcholine receptor affinity to displace [3H]oxotremorine-M from rat cerebral cortex; Value ranges from 190-280; format: tissue-based
[33] = target: Muscarinic acetylcholine receptor; assay: The compound was tested in vitro for central Muscarinic acetylcholine receptor affinity to displace [3H]quinuclidinyl benzilate from rat cerebral cortex; Value ranges from […]; format: tissue-based
[34] = It is the ratio of IC50(QNB) to that of IC50(OXO-M); in short: as §1
[35] = test system: Mus musculus; assay: Dose administered subcutaneously which causes a fall of 3 degrees C in mean rectal temperature in group of 5 mice.; format: functional; in short: as §2
[36] = target: Muscarinic acetylcholine receptor; assay: The compound was tested in vitro for central Muscarinic acetylcholine receptor affinity to displace [3H]oxotremorine-M from rat cerebral cortex; Value ranges from 12-18; format: tissue-based
[37] = target: Muscarinic acetylcholine receptor; assay: The compound was tested in vitro for central muscarinic acetylcholine receptor affinity to displace [3H]quinuclidinyl benzilate from rat cerebral cortex; Value ranges from 6200-6700; format: tissue-based
[38] = target: Muscarinic acetylcholine receptor; assay: The compound was tested in vitro for central muscarinic acetylcholine receptor affinity to displace [3H]oxotremorine-M from rat cerebral cortex; Value ranges from 14-27; format: tissue-based
[39] = target: Muscarinic acetylcholine receptor; assay: The compound was tested in vitro for central muscarinic acetylcholine receptor affinity to displace [3H]oxotremorine-M from rat cerebral cortex; Value ranges from 950-1000; format: tissue-based
[40] = target: Muscarinic acetylcholine receptor; assay: The compound was tested in vitro for central muscarinic acetylcholine receptor affinity to displace [3H]quinuclidinyl benzilate from rat cerebral cortex; Value ranges from 15000-25000; format: tissue-based
[41] = target: Muscarinic acetylcholine receptor; assay: The compound was tested in vitro for central muscarinic acetylcholine receptor affinity to displace [3H]oxotremorine-M from rat cerebral cortex; Value ranges from 1000-1900; format: tissue-based
[42] = target: Muscarinic acetylcholine receptor; assay: The compound was tested in vitro for central muscarinic acetylcholine receptor affinity to displace [3H]quinuclidinyl benzilate from rat cerebral cortex; Value ranges from 60000-65000; format: tissue-based
[43] = target: Muscarinic acetylcholine receptor; assay: The compound was tested in vitro for central muscarinic acetylcholine receptor affinity to displace [3H]quinuclidinyl benzilate from rat cerebral cortex; Value ranges from 8000-11000; format: tissue-based
[44] = target: Muscarinic acetylcholine receptor; assay: The compound was tested in vitro for central muscarinic acetylcholine receptor affinity to displace [3H]oxotremorine-M from rat cerebral cortex; Value ranges from 34-52; format: tissue-based
[45] = target: Muscarinic acetylcholine receptor; assay: The compound was tested in vitro for central muscarinic acetylcholine receptor affinity to displace [3H]quinuclidinyl benzilate from rat cerebral cortex; Value ranges from 16000-36000; format: tissue-based
[46] = target: Muscarinic acetylcholine receptor; assay: The compound was tested in vitro for central muscarinic acetylcholine receptor affinity to displace [3H]oxotremorine-M from rat cerebral cortex; Value ranges from 440-600; format: tissue-based
[47] = target: Muscarinic acetylcholine receptor; assay: The compound was tested in vitro for central muscarinic acetylcholine receptor affinity to displace [3H]oxotremorine-M from rat cerebral cortex; Value ranges from 1.6-3.9; format: tissue-based
[48] = target: Muscarinic acetylcholine receptor; assay: The compound was tested in vitro for central muscarinic acetylcholine receptor affinity to displace [3H]quinuclidinyl benzilate from rat cerebral cortex; Value ranges from 930-1100; format: tissue-based

SMILES: Cc1noc([C@@H]2CN3CCC[C@@H]2C3)n1
- Ratio [1]: 55
- IC50 [2]: 2.4 µM
- IC50 [3]: 0.044 µM

SMILES: Cc1noc([C@@H]2C[C@H]3CCCN(C3)C2)n1
- Ratio [1]: 7
- IC50 [4]: 0.26 µM
- IC50 [5]: 1.73 µM

SMILES: Cc1nnc([C@@H]2CN3CC[C@@H]2C3)o1
- IC50 [6]: 29 µM
- Ratio [7]: 240
- IC50 [8]: 0.12 µM

SMILES: Cc1nc(C2CN3CCC2CC3)no1 (stereo unspecified)
- Ratio [7]: 10
- IC50 [9]: 12 µM
- IC50 [10]: 1.1 µM

SMILES: COC(=O)[C@@H]1C[C@H]2CCN(C2)C1
- Ratio [1]: 160
- IC50 [11]: 0.077 µM
- IC50 [12]: 12 µM

SMILES: Cc1nc(C23CCCN(CC2)C3)no1 (stereo unspecified)
- IC50 [13]: 4.2 µM
- Ratio [7]: 16
- IC50 [14]: 0.26 µM

SMILES: Cc1noc(C23CCN(CC2)C3)n1
- Ratio [1]: 170
- IC50 [15]: 0.13 µM
- IC50 [16]: 23 µM

SMILES: Cc1nnc(C23CCN(CC2)C3)o1
- Ratio [7]: 380
- IC50 [17]: 70 µM
- IC50 [18]: 0.18 µM

SMILES: Cc1nc([C@@H]2CN3CC[C@@H]2C3)no1
- Ratio [1]: 290
- IC50 [19]: 27 µM
- IC50 [20]: 0.092 µM

SMILES: Cc1noc(C2CN3CCC2CC3)n1 (stereo unspecified)
- Ratio [1]: 130
- IC50 [21]: 1.8 µM
- IC50 [22]: 0.014 µM

SMILES: COC(=O)C12CCN(CC1)C2
- IC50 [23]: 0.048 µM
- Ratio [7]: 650
- IC50 [24]: 31 µM

SMILES: Cc1noc([C@@H]2C[C@H]3CCN(C3)C2)n1
- Ratio [1]: 84
- IC50 [25]: 0.028 µM
- IC50 [26]: 2.4 µM

SMILES: COC(=O)[C@@H]1C[C@H]2CCCN(C2)C1
- Ratio [1]: 37
- IC50 [27]: 0.13 µM
- IC50 [28]: 4.8 µM

SMILES: COC(=O)[C@@H]1CN2CC[C@@H]1C2
- Ratio [1]: 220
- IC50 [29]: 51 µM
- ED3 [30]: >10 mg/kg
- ED3 [31]: 0.41 mg/kg
- IC50 [32]: 0.23 µM

SMILES: Cc1noc(C23CCCN(CC2)C3)n1 (stereo unspecified)
- IC50 [33]: 3.5 µM
- Ratio [34]: 230
- ED3 [30]: 0.018 mg/kg
- ED3 [35]: 0.0029 mg/kg
- IC50 [36]: 0.015 µM

SMILES: COC(=O)C12CCCN(CC1)C2 (stereo unspecified)
- Ratio [1]: 340
- IC50 [37]: 6.4 µM
- IC50 [38]: 0.019 µM
- ED3 [30]: >0.3 mg/kg
- ED3 [31]: 0.078 mg/kg

SMILES: Cc1nnc(C2CN3CCC2CC3)o1 (stereo unspecified)
- Ratio [7]: 20
- IC50 [39]: 0.98 µM
- IC50 [40]: 19 µM

SMILES: COC(=O)[C@@H]1C[N@@]2CCC[C@@H]1C2
- Ratio [7]: 46
- IC50 [41]: 1.4 µM
- IC50 [42]: 62 µM

SMILES: Cc1nnc(C23CCCN(CC2)C3)o1 (stereo unspecified)
- IC50 [43]: 9.4 µM
- Ratio [7]: 220
- IC50 [44]: 0.042 µM

SMILES: COC(=O)C1CN2CCC1CC2 (stereo unspecified)
- Ratio [1]: 49
- IC50 [45]: 25 µM
- IC50 [46]: 0.52 µM

SMILES: Cc1noc([C@@H]2CN3CC[C@@H]2C3)n1
- Ratio [1]: 360
- ED3 [30]: 0.0011 mg/kg
- IC50 [47]: 0.0028 µM
- IC50 [48]: 1 µM
- ED3 [31]: 0.0005 mg/kg
